SENP1 inh – inhibitors of human SENP1 SUMO protease catalytic domain; inhibition, % at 10 µM; recombinant SENP1 catalytic domain, CyPet-SUMO1-YPet FRET cleavage; AID 624204; Q9P0U3; 360,000 compounds, 0.21% hits;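 active = inhibition at least 30% at 10 µM, raw YFP signal under a set limit, fluorescence ratio 0.5 to 1.5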;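 also: 0% = enzyme with DMSO and 100% = no enzyme wells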
Target sequence (Q9P0U3 419-644 limits assumed): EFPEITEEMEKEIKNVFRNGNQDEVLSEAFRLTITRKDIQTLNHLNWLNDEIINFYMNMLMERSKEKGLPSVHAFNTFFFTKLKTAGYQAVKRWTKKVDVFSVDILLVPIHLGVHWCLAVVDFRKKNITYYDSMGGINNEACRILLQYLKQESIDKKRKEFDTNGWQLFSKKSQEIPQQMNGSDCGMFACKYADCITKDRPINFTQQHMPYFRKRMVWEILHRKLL
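material = recombinant human SENP1 catalytic domain, His6-tagged | quantity = 20 pM enzyme | reagent = 25 nM SUMO1 FRET substrate | compound dosing = 10 µM single point, 0.5% DMSO | timing = 50 min enzyme reaction, room temperature, light-protected | detection = FRET, CFP and YFP emission | control set = no-enzyme low, enzyme-DMSO high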
SENP7 inh – blocks the human protease SENP7; recombinant SENP7, Z-RLRGG-aminoluciferin luminescence, 40 min; inhibition, % at 5 µM; 330,000 compounds, 1.5% hits;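 active = inhibition above about 50% at the single test dose, limit read from the data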;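 also: plate controls were DMSO with enzyme for no effect and no enzyme buffer wells for full effect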
SENP6 block – SENP6 protease inhibition. Q9GZR1. Recombinant SENP6 catalytic domain, aminoluciferin luminescence. inhibition, % at 10 µM. 330,000 compounds, 1.8% hits. AID 2599;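 active = inhibition above about 50% at the single tested dose, limit read from the data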;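 also: plate controls were DMSO wells with enzyme for no effect and DMSO wells lacking enzyme for full effect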
CendR NRP1 mod – modulators of CendR peptide binding to human neuropilin-1; O14786; FAM-RPARPAR peptide binding to NRP-1, fluorescence polarization; inhibition, % at 25 µM; 360,000 compounds, 0.85% hits; AID 602438;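 active = inhibition or corrected inhibition above about 18%, plus a signal ratio from 0.5 to 1.5, limit read from the data, passing the limit was not always enough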
SENP8 block-1 – inhibitors of human SENP8 protease; recombinant SENP8, Nedd8 substrate fluorescence; AID 602440; 360,000 compounds, 0.64% hits; Q96LD8; inhibition, % at 20 µM; in the data active = inhibition mostly above about 40%, no sharp cut-off; inactive = mostly below about 27%
Target sequence (Q96LD8 whole entry, looked up): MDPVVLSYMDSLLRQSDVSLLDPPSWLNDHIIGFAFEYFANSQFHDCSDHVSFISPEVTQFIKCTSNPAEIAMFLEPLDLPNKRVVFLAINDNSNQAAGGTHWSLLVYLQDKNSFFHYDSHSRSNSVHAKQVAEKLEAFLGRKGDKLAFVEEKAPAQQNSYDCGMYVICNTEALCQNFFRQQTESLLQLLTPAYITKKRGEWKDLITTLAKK
SENP8 block-2 – SENP8 protease inhibition; 330,000 compounds, 1.2% hits; inhibition, % at 10 µM; purified SENP8, Z-RLRGG-aminoluciferin cleavage, luminescence; in the data active = inhibition above about 50%
* hit, by the source's call; i = inactive; . = not tested or not shown; ! = repeats disagree. In the library only some 3.3% were active in any assay of this set; here they are far more common.

SMILES	SENP1 inh	SENP7 inh	SENP6 block	CendR NRP1 mod	SENP8 block-1	SENP8 block-2
Cc1cccc(NS(=O)(=O)Cc2ccccc2)n1	0.7	0.1	-9.1	-10.2	-496.0	-1.9
Cc1cccc(C(CC(=O)NCCc2ccccc2)c2ccccc2)c1O (stereo unspecified)	-3.1	-4.2	-3.4	21.1*	10.2	0.4
CC(C)CC(=O)N1CCN(c2ccc([N+](=O)[O-])c(NCc3ccccc3)c2)CC1	1.9	2.8	-11.9	7.0	53.6*	-4.2
COc1ccc(NC(=O)C2(C)Cc3c(-c4cccc(C(N)=O)c4)ccnc3O2)cc1OC (stereo unspecified)	-1.4	.	.	-3.4	14.0	.
Cc1noc(C)c1S(=O)(=O)N(C)C[C@@H]1OCc2cnnn2CCCC(=O)N([C@@H](C)CO)C[C@H]1C	0.2	.	.	0.1	11.0	.
Cc1cc[n+](-c2[nH]c(=O)sc2/C=N/N=C(\[O-])c2ccccc2)cc1C	39.7*	.	.	88.0	6.7	.
CNc1cncc(-c2ccccc2NC(C)=O)n1	-6.0	.	.	32.3*	i	.
O=C(O)c1cccc2c1Cc1cc(Cl)ccc1-2	-6.4	.	.	24.8*	-1.9	.
C[C@H](CO)N1C[C@H](C)[C@@H](CN(C)CC2CC2)OCc2cnnn2CCCC1=O	0.0	.	.	-4.1	13.9	.
O=C(NC1CC1)C1=C[C@@H](c2ccc3c(c2)OCO3)C[C@@H](OCCCCO)O1	-0.6	2.2	2.5	27.7*	-42.6	-1.2
O=C(C1=C[C@H](c2csc3ccccc23)C[C@H](OCCCCO)O1)N1CCN(Cc2ccccc2)CC1	-15.9	4.6	-18.9	26.7*	-16.8	-10.4
CC(C)Nc1ccc(C(CC(N)=O)NC(=O)c2ccc(Br)cc2)cc1[N+](=O)[O-] (stereo unspecified)	2.8	2.8	-4.6	16.4	17.4	-4.4
CC1(C)CC(=O)/C(=C\c2cccc([N+](=O)[O-])c2)C(C)(C)N1	0.7	8.2	-10.3	31.3*	14.4	-1.9
O=S1(=O)CC(N2CCCC2)CN1Cc1cn(Cc2ccccc2)nn1 (stereo unspecified)	0.6	.	.	2.9	14.1	.
CCOC(=O)[C@]12CCC=C1N(CCC1=CCCCC1)C(=O)[C@H](CC(=O)NCCCN1CCCC1=O)C2	1.7	.	.	-18.7	23.4	.
COc1cc(NCCCC(C)N)c2ncccc2c1 (stereo unspecified)	-5.0	.	.	44.2*	57.0*	.
COCCN1C=C2C(=O)C(C)(OC(=O)c3cccs3)C(=O)C=C2C=C1CCCC(=O)OC (stereo unspecified)	-21.1	0.5	13.7	2.9	37.0	3.2
CC(Oc1cccc(Cl)c1)C(=O)NCc1ccc(S(N)(=O)=O)cc1 (stereo unspecified)	-0.8	-2.8	-5.7	30.4*	-0.1	-7.1
CCCNC(=O)c1cc(C2CCCCN2C(=O)c2ccc(C(C)C)cc2)on1 (stereo unspecified)	-0.5	.	.	-13.4	9.0	.
O=C(O)C1=C[C@H](c2ccc3c(c2)OCO3)C[C@H](OCCCCO)O1	2.1	2.0	-9.8	2.3	-251.3	4.3
Cc1ccccc1CSCC(=O)NC(=O)NCc1ccco1	0.2	-2.4	-11.6	-10.5	4.2	-1.5
O=C(NCC1COc2ccccc2O1)C1C2C=CC3(CN(Cc4ccccc4Cl)C(=O)C13)O2 (stereo unspecified)	2.6	-9.1	8.4	-3.8	4.0	-2.4
CCCN(C(=O)C1=COCCO1)c1c(N)n(Cc2ccccc2)c(=O)[nH]c1=O	-0.5	7.8	-11.1	13.8	-7.2	-2.6
CC(C)NCC(O)c1ccc(O)c(O)c1 (stereo unspecified)	0.9	0.9	-16.0	2.1	10.6	-2.2
O=C(c1ccco1)N1CCC2CC1c1c(Cl)cccc12 (stereo unspecified)	-0.7	.	.	8.7	10.0	.
SMILES	SENP1 inh	SENP7 inh	SENP6 block	CendR NRP1 mod	SENP8 block-1	SENP8 block-2
Cc1csc(NC(C)c2nc3cc(C(F)(F)F)ccc3n2CCOCCO)n1 (stereo unspecified)	0.2	-1.4	-1.6	32.9*	9.1	4.1
CC[C@]12C(=O)N(C)C[C@H]([C@@H]3C(=O)N(C)C(=O)[C@@H]31)N2C(=O)c1ccccc1	1.3	.	.	-15.8	1.6	.
CCCc1ccc(OCC(=O)O)cc1	1.7	4.0	-2.7	-6.8	13.2	-1.0
CCOc1ccc(CCNC(=O)c2ccc(F)c(S(=O)(=O)N3CCOCC3)c2)cc1OCC	1.3	-7.4	-8.3	23.3*	-2.3	-4.3
C/C(=N\NC(=O)c1ccc(-c2ccccc2)cc1)c1ccco1	0.9	7.9	-13.8	13.0	5.5	5.1
O=C(NCCN1CCOCC1)c1cc(-c2ccc(F)cc2)on1	-0.2	8.8	6.0	37.9*	16.1	-7.3
O=C(Nc1n[nH]c(=S)s1)c1ccc2ccccc2c1	1.6	63.0*	91.4*	4.3	-17.3	81.7*
COc1ccccc1Oc1ccc(S(=O)(=O)N2CCOCC2)cc1S(=O)(=O)N1CCOCC1	0.2	5.7	6.3	26.7*	14.6	-0.1
O=C(Nc1ccc(NC(=O)c2ccc(Cl)cc2Cl)cc1)c1ccc2c(c1)OCO2	-0.9	-7.2	-11.1	5.7	-63.7	-0.6
CC1(C(=O)Nc2cccc3ccccc23)CCN1C(=O)Cc1ccccc1Cl (stereo unspecified)	2.6	.	.	-2.3	11.2	.
COC(=O)[C@]12CCCCC=C1N(Cc1ccccc1)C(=O)[C@H](CC(=O)N1CCSCC1)C2	1.3	.	.	19.0	15.4	.
CCNC(=O)C1(C)CCCN1C(=O)c1cc(C)on1 (stereo unspecified)	0.6	.	.	-0.3	27.5	.
Cc1[nH]c(=O)c(C#N)c(C)c1Cl	17.2	-14.2	-21.2	26.5*	-385.1	-5.1
O=c1ccn([C@@H]2O[C@H](CNCc3c(OCc4ccccc4F)ccc4ccccc34)[C@@H](O)[C@H]2O)c(=O)[nH]1	1.9	.	.	-8.6	16.4	.
Cc1ccsc1C(=O)Nc1nc2ccccc2[nH]1	-0.4	98.3*	98.6*	-17.4	i	94.7*
CCOc1cc(Br)c(Br)c(C=Nc2ccc(NC(C)=O)cc2)c1O	41.2*	-1.0	-10.6	-14.4	17.5	0.6
CC(=O)N1CCN(c2ccc(NC(=O)c3ccc(N4CCCC4)c([N+](=O)[O-])c3)cc2Cl)CC1	2.1	-5.2	-2.3	-5.0	10.7	3.0
COCCNC(=O)C[C@H]1C[C@H]2c3cc(NS(=O)(=O)c4ccc(F)cc4)ccc3O[C@H]2[C@H](CO)O1	-0.9	.	.	-0.2	9.2	.
O=C(Nc1sc2c(c1C(=O)O)CCC2)c1cccs1	-2.0	43.7	90.3*	-6.8	-73.3	92.5*
Cc1cc(C(=O)N/N=C/c2cc(Br)cc(Br)c2OC(=O)c2cccc(F)c2)n[nH]1	-28.2	3.1	3.8	20.3*	9.4	9.1
Cc1ccc(CNc2nc3cc(-c4ccccc4)sc3c(=O)n2C)c(C)c1	-0.2	.	.	-4.8	-80.4	.
CC1CN(Cc2c(O)ccc3c(=O)c(-c4ccccc4)coc23)CC(C)O1 (stereo unspecified)	0.5	2.6	-0.2	37.7*	-371.3	2.4
CCCCOc1ccc(/C=c2\sc3ncnn3c2=O)cc1	1.1	2.2	-11.7	20.3*	4.2	-8.7

High-throughput results (PubChem)
